Test results published in ChEMBL document CHEMBL4725282, “Discovery of a Conformationally Constrained Oxazolidinone with Improved Safety and Efficacy Profiles for the Treatment of Multidrug-Resistant Tuberculosis” (J Med Chem, 2020).
Values after ≈ are worked out from the molar mass of the structure shown. Active and inactive are the calls of the source. No cut-off for these calls is given here.

Columns and labels:
[1] = system: Mycobacterium tuberculosis; assay: Antitubercular activity against Mycobacterium tuberculosis H37Rv incubated for 7 days by microplate alamar blue assay; assay type: functional; details: Mycobacterium tuberculosis, H37Rv, 168 h, time 7 day; read-out: MIC
Procedure, shortened: (§1)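 MIC determined by microplate alamar blue assay (MABA) following a published protocol.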

[2] = Inhibition of mitochondrial protein synthesis in rat H9c2 cells measured after 5 days by ELISA; assay type: cell-based; details: H9c2, 120 h
Procedure, shortened: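 H9C2 cells in DMEM with 10% FBS, seeded 1500/well. After 18 h, compound added at final 0.03–200 μM (3-fold series), then 5 days at 37 °C, 5% CO2; 0.5% DMSO negative control. MPS inhibition read by MitoBiogenesis In-Cell ELISA; IC50 calculated.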

[3] = Stability in CD-1 mouse liver microsome assessed as parent compound remaining at 1 uM measured after 30 mins in presence of NADPH by LC-MS/MS analysis; assay type: ADME; details: liver microsomes, read-out: Stabilty
Procedure, shortened: (§2)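 Liver microsomes (male CD-1 mouse or pooled human), 1 mg/mL protein, compound 1 µM, 37°C with shaking. Started with 1 mM NADPH or run without cofactor. Quenched with ice-cold ACN/MeOH containing internal standard. Parent quantified by LC-MS/MS; 30 min concentration normalised to time zero.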

[4] = Stability in CD-1 mouse liver microsome at 1 uM measured after 30 mins in absence of NADPH by LC-MS/MS analysis; assay type: ADME; details: microsomes, 0.5 h; procedure, shortened: as §2
[5] = system: Mycobacterium tuberculosis; assay: Antitubercular activity against Mycobacterium tuberculosis isolate 12525 incubated for 7 days by microplate alamar blue assay; assay type: functional; details: isolate 12525, 168 h, time 7 day; procedure, shortened: as §1
[6] = system: Mycobacterium tuberculosis; assay: (§3) Antitubercular activity against Mycobacterium tuberculosis H37Rv infected in Balb/c mouse assessed as lung bacterial burden by measuring colony forming unit at 100 mg/kg/day, po administered via gavage 5 times per week for 3 weeks starting from 10 days post-infection and measured 24 hrs post last dose (reference value: 7.102 +/- 0.152 log10CFU); assay type: functional; details: time 22 day
Procedure, shortened: (§4)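 Female SPF BALB/c mice, 6 per group, aerosol-infected with M. tuberculosis H37Rv to deposit 50-100 bacilli per lung. Compound suspended in 0.5% CMC, given by oral gavage from day 10 post-infection, 5 times per week for 3 weeks; controls got 0.5% CMC. Lungs harvested the day after the last dose, homogenised, diluted in HBSS, plated on 7H11 agar in duplicate, incubated 3 weeks at 37 °C. Result expressed as mean log10 CFU; t-test versus control.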

[7] = Toxicity in Mycobacterium tuberculosis H37Rv infected Balb/c mouse assessed as change in body weight at 100 mg/kg/day, po administered via gavage 5 times per week for 3 weeks starting from 10 days post-infection (reference value: 21.29 +/- 0.84 g); assay type: organism-based; details: in vivo, 504 h, time 21 day
[8] = system: Mycobacterium tuberculosis; assay: Antitubercular activity against Mycobacterium tuberculosis H37Rv infected in Balb/c mouse assessed as reduction in lung bacterial burden at 50 to 100 mg/kg/day, po administered via gavage 5 times per week for 3 weeks starting from 10 days post-infection and measured 24 hrs post last dose; assay type: functional, organism-based; details: dose mg/kg/day 50-100, time 22.0 day; procedure, shortened: as §4
Vero = assay: Cytotoxicity against African green monkey Vero cells assessed as reduction in cell viability measured after 48 hrs by MTT assay; assay type: cell-based; details: Chlorocebus sabaeus
Procedure, shortened: (§5)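 Cytotoxicity on Vero or HepG2 cells by MTT assay, run as previously reported.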

HepG2 = assay: Cytotoxicity against human HepG2 cells assessed as reduction in cell viability measured after 48 hrs by MTT assay; assay type: cell-based; details: HepG2, 48 h; procedure, shortened: as §5
[9] = target: T1, Amine oxidase [flavin-containing] A (Homo sapiens, UniProt P21397); assay: Inhibition of recombinant human MAOA expressed in baculovirus infected insect cells using kynuramine as substrate measured after 20 mins by LC-MS/MS analysis
T1 sequence (P21397 whole entry): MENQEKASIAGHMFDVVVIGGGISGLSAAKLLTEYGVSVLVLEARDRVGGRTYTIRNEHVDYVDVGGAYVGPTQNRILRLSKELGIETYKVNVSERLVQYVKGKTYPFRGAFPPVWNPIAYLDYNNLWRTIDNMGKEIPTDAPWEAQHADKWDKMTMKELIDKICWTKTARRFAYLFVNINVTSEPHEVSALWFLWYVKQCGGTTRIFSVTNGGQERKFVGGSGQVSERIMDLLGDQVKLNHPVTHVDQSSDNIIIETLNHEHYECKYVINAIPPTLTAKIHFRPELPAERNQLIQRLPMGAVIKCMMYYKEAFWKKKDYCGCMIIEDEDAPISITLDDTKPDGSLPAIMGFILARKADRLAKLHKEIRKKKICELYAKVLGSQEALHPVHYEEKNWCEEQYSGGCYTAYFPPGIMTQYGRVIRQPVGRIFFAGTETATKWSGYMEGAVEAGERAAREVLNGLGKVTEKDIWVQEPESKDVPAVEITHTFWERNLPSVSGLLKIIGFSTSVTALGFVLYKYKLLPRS
Procedure, shortened: (§6)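 Recombinant human MAO-A or MAO-B (50 μg/mL) in 100 mM potassium phosphate pH 7.4 with 5 mM MgCl2. Kynuramine substrate at 50 μM (MAO-A) or 25 μM (MAO-B). […] 4-Hydroxyquinoline formation measured by LC-MS/MS versus vehicle; IC50 derived.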

[10] = target: T2, Amine oxidase [flavin-containing] B (Homo sapiens, UniProt P27338); assay: Inhibition of recombinant human MAOB expressed in baculovirus infected insect cells using kynuramine as substrate measured after 20 mins by LC-MS/MS analysis; procedure, shortened: as §6
T2 sequence (P27338 whole entry): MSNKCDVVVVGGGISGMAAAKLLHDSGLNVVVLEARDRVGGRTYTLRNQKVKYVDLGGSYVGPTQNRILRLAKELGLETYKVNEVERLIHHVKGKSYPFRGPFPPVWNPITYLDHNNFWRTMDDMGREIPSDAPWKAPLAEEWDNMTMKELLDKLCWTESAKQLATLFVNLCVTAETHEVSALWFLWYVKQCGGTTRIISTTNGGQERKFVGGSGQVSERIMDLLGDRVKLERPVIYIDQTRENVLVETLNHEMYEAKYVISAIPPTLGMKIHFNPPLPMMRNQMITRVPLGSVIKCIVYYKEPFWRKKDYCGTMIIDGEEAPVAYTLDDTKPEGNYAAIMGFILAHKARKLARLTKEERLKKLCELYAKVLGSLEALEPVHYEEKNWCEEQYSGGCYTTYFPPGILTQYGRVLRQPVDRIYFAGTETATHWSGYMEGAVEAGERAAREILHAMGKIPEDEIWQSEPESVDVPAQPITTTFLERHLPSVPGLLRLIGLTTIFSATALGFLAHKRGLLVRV

[11] = system: Mycobacterium tuberculosis; assay: as §3, with “25” for “100”; assay type: functional; details: time 22 day; procedure, shortened: as §4
[12] = Toxicity in Mycobacterium tuberculosis H37Rv infected Balb/c mouse assessed as change in body weight at 25 mg/kg/day, po administered via gavage 5 times per week for 3 weeks starting from 10 days post-infection (reference value: 21.29 +/- 0.84 g); assay type: organism-based; details: in vivo, 504 h, time 21 day
[13] = system: Mycobacterium tuberculosis; assay: Antitubercular activity against Mycobacterium tuberculosis H37Rv infected in Balb/c mouse assessed as reduction in lung bacterial burden at 25 to 100 mg/kg/day, po administered via gavage 5 times per week for 3 weeks starting from 10 days post-infection and measured 24 hrs post last dose; assay type: functional, organism-based; details: dose mg/kg/day 25-100, time 22.0 day; procedure, shortened: as §4

| SMILES | MIC [1] [µg/mL] | IC50 [2] [µM] | remaining at 0.5 h, 1 µM [3] [%] | Stabilty [4] | MIC [5] [µg/mL] | Activity [6] [log10CFU] | Activity [7] [g] | Activity [8] | IC50 (Vero) [µg/mL] | IC50 (HepG2) [µg/mL] | IC50 [9] [µM] | IC50 [10] [µM] | Activity [11] [log10CFU] | Activity [12] [g] | Activity [13] |
| --- | --- | --- | --- | --- | --- | --- | --- | --- | --- | --- | --- | --- | --- | --- | --- |
| CC(=O)NC[C@H]1CN(c2ccc(N3CCOCC3)c(F)c2)C(=O)O1 [LINEZOLID] | 0.32 (≈ 0.949 µM) | 7.98 | 111 | Stable | 0.23 (≈ 0.682 µM) | 4.136 | 20.83 | Active | – | – | – | – | – | – | – |
| CC(=O)NC[C@H]1CN(c2ccc(N3CCSCC3)c(F)c2)C(=O)O1 [SUTEZOLID] | 0.1 (≈ 0.283 µM) | 8.17 | 54.8 | Stable | 0.06 (≈ 0.17 µM) | – | – | – | > 64 | > 64 | 13 | 0.7 | – | – | – |
| NNC(=O)c1ccncc1 [ISONIAZID] | 0.03 (≈ 0.219 µM) | – | – | – | > 10 | – | – | – | – | – | – | – | 1.929 | 21.3 | – |
| CC(=O)NC[C@@H]1OC(=O)N2c3cc(F)c(N4CCSCC4)cc3OC[C@@H]12 | – | – | – | – | – | – | – | – | – | – | – | – | – | – | Active |
